Measured values from ChEMBL document CHEMBL3856229, “Hybrid Antibiotic Overcomes Resistance in P. aeruginosa by Enhancing Outer Membrane Penetration and Reducing Efflux” (J Med Chem, 2016).
In brackets after ≈: the same amount, converted by molar mass.

Legend:
Enterococcus faecalis = assay: Antibacterial activity against Enterococcus faecalis ATCC 29212 after 24 hrs by microtitre broth dilution method; format: functional; settings: ATCC 29212, 24 h
Escherichia coli [1] = assay: Antibacterial activity against gentamicin/tobramycin/ciprofloxacin-resistant Escherichia coli isolate CANWARD-2011 97615 harboring AAC3-2A after 24 hrs by microtitre broth dilution method; format: functional; settings: isolate CANWARD-2011 97615, 24 h
Pseudomonas aeruginosa [2] = assay: Antibacterial activity against multidrug-resistant/tobramycin-susceptible Pseudomonas aeruginosa isolate 85322; format: functional
Escherichia coli [3] = assay: Antibacterial activity against Escherichia coli ATCC 25922 after 24 hrs by microtitre broth dilution method; format: functional; settings: ATCC 25922, 24 h
Escherichia coli [4] = assay: Antibacterial activity against gentamicin-resistant Escherichia coli isolate CAN-ICU 61714 after 24 hrs by microtitre broth dilution method; format: functional; settings: isolate CAN-ICU 61714, 24 h
Pseudomonas aeruginosa [5] = assay: Antibacterial activity against multidrug-resistant/tobramycin-susceptible Pseudomonas aeruginosa isolate 86079; format: functional
Klebsiella pneumoniae = assay: Antibacterial activity against Klebsiella pneumoniae ATCC 13883 after 24 hrs by microtitre broth dilution method; format: functional; settings: ATCC 13883, 24 h
Pseudomonas aeruginosa [6] = assay: Antibacterial activity against multidrug/extremely drug-resistant/colistin-susceptible Pseudomonas aeruginosa isolate 259-96918; format: functional
Pseudomonas aeruginosa [7] = assay: Antibacterial activity against gentamicin-resistant Pseudomonas aeruginosa isolate CAN-ICU 62308 after 24 hrs by microtitre broth dilution method; format: functional; settings: isolate CAN-ICU 62308, 24 h
Pseudomonas aeruginosa [8] = assay: Antibacterial activity against pandrug-resistant Pseudomonas aeruginosa isolate 91433; format: functional
Escherichia coli [9] = assay: Antibacterial activity against amikacin-resistant Escherichia coli isolate CAN-ICU 63074 after 24 hrs by microtitre broth dilution method; format: functional; settings: isolate CAN-ICU 63074, 24 h
Pseudomonas aeruginosa [10] = assay: Antibacterial activity against multidrug-resistant/tobramycin-susceptible Pseudomonas aeruginosa isolate 84745; format: functional
Pseudomonas aeruginosa [11] = assay: Antibacterial activity against extremely drug-resistant Pseudomonas aeruginosa isolate 104354 infected in Galleria mellonella assessed as larvae survival at 75 mg/kg administered as single dose measured after 96 hrs; format: functional; settings: isolate 104354, 96 h
Summary of the method: (§1)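 Galleria mellonella larvae were infected with 10^6 CFU of XDR P. aeruginosa #104354, resistant to all antipseudomonal classes except colistin. A single injected drug dose was given 2 h post-infection: 50 mg/kg with survival read at 24 h, or 75 mg/kg with survival read at 96 h. Controls were infected untreated larvae and PBS-injected larvae. Two independent experiments of 15 larvae each (n = 30).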

[12] = test system: Staphylococcus epidermidis; assay: Antibacterial activity against methicillin-susceptible Staphylococcus epidermidis isolate CANWARD-2008 81388 after 24 hrs by microtitre broth dilution method; format: functional; settings: isolate CANWARD-2008 81388, 24 h
Pseudomonas aeruginosa [13] = assay: Antibacterial activity against pandrug-resistant Pseudomonas aeruginosa isolate 101243; format: functional
Pseudomonas aeruginosa [14] = assay: Antibacterial activity against multidrug-resistant/tobramycin-susceptible Pseudomonas aeruginosa isolate 86052; format: functional
Pseudomonas aeruginosa [15] = assay: Induction of cytoplasmic membrane depolarization in Pseudomonas aeruginosa PAO1 by DiSC3(5) dye based fluorescence assay; format: functional
Pseudomonas aeruginosa [16] = assay: Antibacterial activity against multidrug-resistant/tobramycin-susceptible Pseudomonas aeruginosa isolate 108590; format: functional
Acinetobacter baumannii = assay: Antibacterial activity against Acinetobacter baumannii isolate CAN-ICU 63169 after 24 hrs by microtitre broth dilution method; format: functional; settings: isolate CAN-ICU 63169, 24 h
Enterococcus faecium = assay: Antibacterial activity against Enterococcus faecium ATCC 27270 after 24 hrs by microtitre broth dilution method; format: functional; settings: ATCC 27270, 24 h
Streptococcus pneumoniae = assay: Antibacterial activity against Streptococcus pneumoniae ATCC 49619 after 24 hrs by microtitre broth dilution method; format: functional; settings: ATCC 49619, 24 h
Pseudomonas aeruginosa [17] = assay: Antibacterial activity against multidrug/extremely drug-resistant/colistin-susceptible Pseudomonas aeruginosa isolate 101885; format: functional
Pseudomonas aeruginosa [18] = assay: Antibacterial activity against multidrug/extremely drug-resistant/colistin-susceptible Pseudomonas aeruginosa isolate 262-101856; format: functional
Pseudomonas aeruginosa [19] = assay: Antibacterial activity against multidrug/extremely drug-resistant/colistin-susceptible Pseudomonas aeruginosa isolate 260-97103; format: functional
[20] = test system: Stenotrophomonas maltophilia; assay: Antibacterial activity against Stenotrophomonas maltophilia isolate CAN-ICU 62584 after 24 hrs by microtitre broth dilution method; format: functional; settings: isolate CAN-ICU 62584, 24 h
Pseudomonas aeruginosa [21] = assay: Antibacterial activity against multidrug/extremely drug-resistant/colistin-susceptible Pseudomonas aeruginosa isolate 100036; format: functional
Staphylococcus aureus [22] = assay: Antibacterial activity against Staphylococcus aureus ATCC 29213 after 24 hrs by microtitre broth dilution method; format: functional; settings: ATCC 29213, 24 h
[23] = Inhibition of circular DNA translation in Escherichia coli S30 extract after 60 mins by luciferase reporter gene assay
Summary of the method: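 Translation was run in an E. coli S30 extract with a luciferase read-out. Luminescence is expressed as a percentage of the no-antibiotic control, taken as 100%.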

Pseudomonas aeruginosa [24] = assay: Antibacterial activity against multidrug/extremely drug-resistant/colistin-susceptible Pseudomonas aeruginosa isolate 264-104354; format: functional
Pseudomonas aeruginosa [25] = assay: Antibacterial activity against multidrug-resistant/tobramycin-susceptible Pseudomonas aeruginosa isolate 86053; format: functional
Pseudomonas aeruginosa [26] = assay: Antibacterial activity against Pseudomonas aeruginosa PAO1; format: functional
Pseudomonas aeruginosa [27] = assay: Antibacterial activity against Pseudomonas aeruginosa ATCC 27853 after 24 hrs by microtitre broth dilution method; format: functional; settings: ATCC 27853, 24 h
Pseudomonas aeruginosa [28] = assay: Ratio of MIC for Pseudomonas aeruginosa PAO1 after 25 serial passages to MIC for Pseudomonas aeruginosa PAO1 prior to 25 serial passages; format: functional
Summary of the method: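 P. aeruginosa PAO1 exposed to sub-inhibitory (0.5 x MIC) drug over successive subcultures as a resistance-selection procedure. MIC compared after versus before passaging.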

Pseudomonas aeruginosa [29] = assay: Antibacterial activity against multidrug-resistant/tobramycin-susceptible Pseudomonas aeruginosa isolate 92014; format: functional
Pseudomonas aeruginosa [30] = assay: Antibacterial activity against multidrug-resistant/tobramycin-susceptible Pseudomonas aeruginosa isolate 80621; format: functional
Staphylococcus aureus [31] = assay: Antibacterial activity against methicillin-resistant Staphylococcus aureus ATCC 33592 after 24 hrs by microtitre broth dilution method; format: functional; settings: ATCC 33592, 24 h
Pseudomonas aeruginosa [32] = assay: Antibacterial activity against extremely drug-resistant Pseudomonas aeruginosa isolate 104354 infected in Galleria mellonella assessed as larvae survival at 50 mg/kg administered as single dose measured after 24 hrs (reference value: 27 %); format: functional; settings: isolate 104354, 24 h; summary of the method: as §1
Pseudomonas aeruginosa [33] = assay: Antibacterial activity against multidrug-resistant/tobramycin-susceptible Pseudomonas aeruginosa isolate 83182; format: functional
Pseudomonas aeruginosa [34] = assay: Antibacterial activity against multidrug-resistant/tobramycin-susceptible Pseudomonas aeruginosa isolate 86141; format: functional
Pseudomonas aeruginosa [35] = assay: Antibacterial activity against multidrug-resistant/tobramycin-susceptible Pseudomonas aeruginosa isolate 79199; format: functional
Pseudomonas aeruginosa [36] = assay: Antibacterial activity against multidrug-resistant/tobramycin-susceptible Pseudomonas aeruginosa isolate 86067; format: functional
[37] = test system: Staphylococcus epidermidis; assay: Antibacterial activity against methicillin-resistant Staphylococcus epidermidis isolate CAN-ICU 61589 after 24 hrs by microtitre broth dilution method; format: functional; settings: isolate CAN-ICU 61589, 24 h
Pseudomonas aeruginosa [38] = assay: Antibacterial activity against gentamicin/tobramycin-resistant Pseudomonas aeruginosa isolate CANWARD-2011 96846 after 24 hrs by microtitre broth dilution method; format: functional; settings: isolate CANWARD-2011 96846, 24 h

SMILES: NC[C@H]1O[C@H](O[C@H]2[C@H](O)[C@@H](O[C@H]3O[C@H](CO)[C@@H](O)[C@H](N)[C@H]3O)[C@H](N)C[C@@H]2N)[C@H](N)C[C@@H]1O [TOBRAMYCIN]
- MIC (Enterococcus faecalis): 8 µg/mL (≈ 17.1 µM)
- MIC (Escherichia coli [1]): 128 µg/mL (≈ 274 µM)
- MIC (Pseudomonas aeruginosa [2]): 1 µg/mL (≈ 2.14 µM)
- MIC (Escherichia coli [3]): 0.5 µg/mL (≈ 1.07 µM)
- MIC (Escherichia coli [4]): 8 µg/mL (≈ 17.1 µM)
- MIC (Pseudomonas aeruginosa [5]): 2 µg/mL (≈ 4.28 µM)
- MIC (Klebsiella pneumoniae): ≤ 0.25 µg/mL
- MIC (Pseudomonas aeruginosa [6]): > 64 µg/mL
- MIC (Pseudomonas aeruginosa [7]): 16 µg/mL (≈ 34.2 µM)
- MIC (Pseudomonas aeruginosa [8]): 8 µg/mL (≈ 17.1 µM)
- MIC (Escherichia coli [9]): 8 µg/mL (≈ 17.1 µM)
- MIC (Pseudomonas aeruginosa [10]): 1 µg/mL (≈ 2.14 µM)
- survival at 75 mg/kg (Pseudomonas aeruginosa [11]): 0%
- MIC [12]: ≤ 0.25 µg/mL
- MIC (Pseudomonas aeruginosa [13]): > 64 µg/mL
- MIC (Pseudomonas aeruginosa [14]): 1 µg/mL (≈ 2.14 µM)
- Activity (Pseudomonas aeruginosa [15]): Dose-dependent effect
- MIC (Pseudomonas aeruginosa [16]): 4 µg/mL (≈ 8.56 µM)
- MIC (Acinetobacter baumannii): 32 µg/mL (≈ 68.4 µM)
- MIC (Enterococcus faecium): 8 µg/mL (≈ 17.1 µM)
- MIC (Streptococcus pneumoniae): 2 µg/mL (≈ 4.28 µM)
- MIC (Pseudomonas aeruginosa [17]): < 0.5 µg/mL
- MIC (Pseudomonas aeruginosa [18]): > 64 µg/mL
- MIC (Pseudomonas aeruginosa [19]): 32 µg/mL (≈ 68.4 µM)
- MIC [20]: > 512 µg/mL
- MIC (Pseudomonas aeruginosa [21]): 64 µg/mL (≈ 137 µM)
- MIC (Staphylococcus aureus [22]): ≤ 0.25 µg/mL
- IC50 [23]: 6.2 nM
- MIC (Pseudomonas aeruginosa [24]): > 64 µg/mL
- MIC (Pseudomonas aeruginosa [25]): 1 µg/mL (≈ 2.14 µM)
- MIC (Pseudomonas aeruginosa [26]): 0.5 µg/mL (≈ 1.07 µM)
- MIC (Pseudomonas aeruginosa [27]): 0.5 µg/mL (≈ 1.07 µM)
- Ratio (Pseudomonas aeruginosa [28]): 512
- MIC (Pseudomonas aeruginosa [29]): 1 µg/mL (≈ 2.14 µM)
- MIC (Pseudomonas aeruginosa [30]): 2 µg/mL (≈ 4.28 µM)
- MIC (Staphylococcus aureus [31]): ≤ 0.25 µg/mL
- survival at 50 mg/kg (Pseudomonas aeruginosa [32]): 20%
- MIC (Pseudomonas aeruginosa [33]): 1 µg/mL (≈ 2.14 µM)
- MIC (Pseudomonas aeruginosa [34]): 1 µg/mL (≈ 2.14 µM)
- MIC (Pseudomonas aeruginosa [35]): 2 µg/mL (≈ 4.28 µM)
- MIC (Pseudomonas aeruginosa [36]): > 64 µg/mL
- MIC [37]: 1 µg/mL (≈ 2.14 µM)
- MIC (Pseudomonas aeruginosa [38]): 256 µg/mL (≈ 548 µM)
